Each structure is given as a SMILES string. pIC50: −log10 of the molar value. Bounds are passed on as bounds.

Common to all, as to assay type: functional, cell-based
In assay [1] the test system is SW480. Description: Cytotoxicity against human SW480 cells after 48 hrs by MTT assay. The settings on record: SW480, 48 h. In outline:
(§1)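 Human tumour cells were seeded in 96-well plates at an initial density of 1 × 10^5 cells/mL. Adherent lines were allowed to attach for 12 h before dosing, and HL-60 suspension cells were seeded just before dosing. Cells were exposed to […], 0.32, 1.6, 8 and 40 μM for 48 h, in triplicate, with cisplatin and paclitaxel as positive controls. Viability was read by MTT and growth curves were plotted.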
(Tetrazolium assays rely on reduction of a dye to a coloured formazan, in cell work by metabolically active cells.)

The test system of assay [2] is HL-60. Description: Cytotoxicity against human HL60 cells after 48 hrs by MTT assay. The conditions noted are these: HL-60, 48 h. The procedure, abridged: as §1
Assay [3] relates to A549. Put plainly: Cytotoxicity against human A549 cells after 48 hrs by MTT assay. The settings on record: A549, 48 h. The procedure, abridged:
as §1

In assay [4] the test system is MCF7. Put plainly: Cytotoxicity against human MCF7 cells after 48 hrs by MTT assay. The conditions noted are these: MCF7, 48 h. The procedure, abridged:
as §1

The subject of assay [5] is SMMC-7721. Put plainly: Cytotoxicity against human SMMC7721 cells after 48 hrs by MTT assay. The settings on record: SMMC-7721, 48 h. The procedure, abridged:
as §1

Take `O=C1C[C@@H]2OCC=C3CN4CC[C@]56c7ccccc7N1[C@H]5[C@H]2[C@H]3C[C@]46O` [PSEUDOSTRYCHNINE]: the pIC50 in assay [1], in assay [2], in assay [3], in assay [4] and in assay [5] was below 4.40 each time.

Regarding `O=C1C[C@H]2C3=CCO[C@H]4CC(=O)n5c(c(c6ccccc65)CCN1C3)[C@H]42` [STRYNUXLINE B], the pIC50 (in general, the negative decadic logarithm of the IC50, by convention in mol/L) in assay [1] is 4.72; in assay [2], 4.78; in assay [3], 4.74; in assay [4] it was 4.95; in assay [5], 4.80.

As for `O=C1C[C@@H]2OCC=C3C[N+]4([O-])CC[C@]56c7ccccc7N1[C@H]5[C@H]2[C@H]3C[C@@H]64` (stereo not given in full), the pIC50 in assay [1], in assay [2], in assay [3], in assay [4] and in assay [5] was below 4.40 in each case.

As for `COc1ccc2c(c1)N1C(=O)C[C@@H]3OCC=C4CN5CC[C@]26[C@@H]5C[C@@H]4[C@@H]3[C@H]16`, the pIC50 in assay [1], in assay [2], in assay [3], in assay [4] and in assay [5] was below 4.40 each time.

Turning to `O=C1C[C@@H]2OCC=C3CN4CC[C@]56c7ccccc7N1[C@H]5[C@H]2[C@H]3C[C@H]46` [STRYCHNINE], the pIC50 in assay [1], in assay [2], in assay [3], in assay [4] and in assay [5] was below 4.40 each time.

On to `C[N+]12CC[C@@]34c5ccccc5N5C(=O)C[C@@H]6OCC=C(C1)[C@H](C[C@@H]32)[C@@H]6[C@H]54` (stereo not given in full) [STRYCHNINE METHIODIDE], for which the pIC50 in assay [1], in assay [2], in assay [3], in assay [4] and in assay [5] was below 4.40 throughout.

Turning to `O=C1CC=C2[C@H]3C[C@@H]4N(CC[C@@]45c4ccccc4N1[C@@H]25)C/C3=C/CO` [ISOSTRYCHNINE], the pIC50 in assay [1], in assay [2], in assay [3], in assay [4] and in assay [5] was below 4.40 throughout.

Take `COC1=C2CN(C)CC[C@]34C(=O)C[C@@H]2[C@H]2[C@H](CC(=O)N(c5ccccc53)[C@@H]24)OC1`: the pIC50 in assay [1], in assay [2], in assay [3], in assay [4] and in assay [5] was below 4.40 each time.

For the molecule `CN1CC[C@]23C(=O)C[C@H]4C(=CCO[C@H]5CC(=O)N(c6c(O)cccc62)[C@H]3[C@H]54)C1` [VOMICINE], the pIC50 in assay [1], in assay [2], in assay [3], in assay [4] and in assay [5] was below 4.40 in each case.

With `COc1cc2c(cc1OC)[C@]13CCN4C/C(=C/CO)[C@H](C[C@H]41)C1=CCC(=O)N2[C@@H]13` [ISOBRUCINE], the pIC50 in assay [1], in assay [2], in assay [3], in assay [4] and in assay [5] was below 4.40 throughout.

`COc1cc2c3c4n(c2cc1OC)C(=O)C[C@@H]1OCC=C2CN(CC3)C(=O)C[C@@H]2[C@H]41` [STRYNUXLINE A]: the pIC50 in assay [1] was 4.88; in assay [2], 5.15; in assay [3] it was 4.77; in assay [4], 4.91; in assay [5] it was 5.03.

On to `C/C=C1/CN2CC[C@@]34c5ccccc5N5/C=C6/[C@H]7C[C@@H]8N(CC[C@@]89c8ccccc8N(/C=C(/[C@H]1C[C@H]23)[C@H]54)[C@@H]69)C/C7=C/C` [BISNORDIHYDROTOXIFERINE], for which the pIC50 in assay [1], in assay [2], in assay [3], in assay [4] and in assay [5] was below 4.40 throughout.

Take `CN1CC[C@]23C(=O)C[C@H]4C(=CCO[C@H]5CC(=O)N(c6ccccc62)[C@H]3[C@H]54)C1` [ICAJINE]: the pIC50 in assay [1], in assay [2], in assay [3], in assay [4] and in assay [5] was below 4.40 throughout.

For `COc1cc2c(cc1OC)[C@@]13CCN(C)CC4=CCO[C@H]5CC(=O)N2[C@H]1[C@H]5[C@H]4CC3=O` [NOVACINE], the pIC50 in assay [1], in assay [2], in assay [3], in assay [4] and in assay [5] was below 4.40 each time.

For `COc1cc2c(cc1OC)[C@@]13CC[N+]4([O-])CC5=CCO[C@H]6CC(=O)N2[C@H]1[C@H]6[C@H]5C[C@@H]34` (stereo not given in full), the pIC50 in assay [1], in assay [2], in assay [3], in assay [4] and in assay [5] was below 4.40 throughout.

In the case of `COc1cc2c(cc1OC)[C@@]13CCN4CC5=CCO[C@H]6CC(=O)N2[C@H]1[C@H]6[C@H]5C[C@]43O` [PSEUDOBRUCINE], the pIC50 in assay [1], in assay [2], in assay [3], in assay [4] and in assay [5] was below 4.40 throughout.

In the case of `COc1cc2c(cc1OC)[C@@]13CCN4CC5=CCO[C@H]6CC(=O)N2[C@H]1[C@H]6[C@H]5C[C@H]43` [BRUCINE], the pIC50 in assay [1], in assay [2], in assay [3], in assay [4] and in assay [5] was below 4.40 throughout.

For `COc1ccc2c(c1)[C@@]13CCN4CC5=CCO[C@H]6CC(=O)N2[C@H]1[C@H]6[C@H]5C[C@H]43`, the pIC50 in assay [1], in assay [2], in assay [3], in assay [4] and in assay [5] was below 4.40 in each case.
